# Data as given in the RNAGym collection of RNA variant scans (doi:10.1126/science.aae0568).
# Fewer inactive variants are shown than the library holds.
# B1: tRNA (parent)
# chain: GUUCCGUUGGCGUAAUGGUAACGCGUCUCCCUCCUAAGGAGAAGACUGCGGGUUCGAGUCCCGUACGGAACG
# Variants of: B1
# Assay: yeast fitness relative to wild type (ratio to wild type); higher = fitter; tRNA-Arg(CCU), competitive growth, 37 C, YPD
# Summary of the method: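 Start and end populations of a pooled competition were compared by 100-nucleotide paired-end sequencing of gene amplicons. The Saccharomyces cerevisiae strains carried tRNA-Arg(CCU) gene variants at the native genomic locus, synthesised with a 3% per-site mutation rate at 69 sites, and competed in YPD at 37°C for 24 hours in six parallel replicates. Darwinian fitness relative to wild type was based on the change in genotype frequencies. Genotypes required ≥ 100 starting reads, and estimates < 0.5 were set to 0.5.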
row,Variant,yeast fitness
1,G6C A15G C24U C60A,0.554
2,G6A U19C C24U,0.744
3,G6C C11G A15G C66A,≤ 0.5
4,G6C A15U A42G A65G,≤ 0.5
5,G6C C29G G39C,0.931
6,G6C A14C A21C A42G A70G,≤ 0.5
7,G6C C22U C24G C27U C29A C30U C31G,≤ 0.5
8,G6C G10C C11U G23A C24G C46G,≤ 0.5
9,G6C C29U G44A A65G,≤ 0.5
10,G6C C22A C46A C61G A69G,≤ 0.5
11,G6A U28A,0.821
12,G6A U28G,0.886
13,G6A U28C,0.898
14,G6A U28A C31G U35A U47A U54A,≤ 0.5
15,G6C C29G C66U,0.565
16,G6C A14G A20C G52A U64A G67A,≤ 0.5
17,G6C C33G A36U G38C A65G,≤ 0.5
18,G6C G12A G51A,0.538
19,G6C C31U U35A C46G G48A C49U,≤ 0.5
20,G6A U26A A37C A57U,≤ 0.5
21,G6C A43U G50A A70U,≤ 0.5
22,G6C A20C C66G A70U,0.577
23,G6C A21G,0.857
24,G6A U32G U35G,≤ 0.5

row,Variant,yeast fitness
1,G6A U19G,0.828
2,G6C C27G C34A A65C,≤ 0.5
3,G6C C11G C22U A69C,≤ 0.5
4,G6C A14G G39C,≤ 0.5
5,G6C G17A C24A U32C A45C,≤ 0.5
6,G6C C33U A43G G58A C60U,0.554
7,G6C C33A G56A U59A,≤ 0.5
8,G6C G10A U16G C24U G50C C55U,≤ 0.5
9,G6A U26A G48C,0.557
10,G6A U8C C34G,≤ 0.5
11,G6A U13G G48A G50A U54A,≤ 0.5
12,G6C C11G C61U A70U,≤ 0.5
13,G6C G17A C24A U32C A45C C60A,≤ 0.5
14,G6C C11A G48C,0.627
15,G6C A40G C61A,≤ 0.5
16,G6C C11G C61U,≤ 0.5
17,G6C C34G G38A,≤ 0.5
18,G6A U8C G12C C29G C30U A45U C62U A69U,0.823
19,G6C A45U C60A C61A G63A,≤ 0.5
20,G6C A14G C46G C62U C66U,≤ 0.5
21,G6C C29G C60A,≤ 0.5
22,G6C G10C A40G A42U,≤ 0.5
23,G6C G10A G17A A36U G51C A69C,≤ 0.5
24,G6A U13G C62G,≤ 0.5

row,Variant,yeast fitness
1,G6C C11G C22U,0.606
2,G6C C22U C24G C27U C29A C30U C31G C49U C66U G67A,≤ 0.5
3,G6A U32C C46G,0.694
4,G6A U26A A57C G67A A69U,≤ 0.5
5,G6C A14G U35G G51A,≤ 0.5
6,G6C G9A,1.03
7,G6C A37G G68C,0.536
8,G6C A45C U47C G68C,≤ 0.5
9,G6C G12A,0.85
10,G6C G12C,0.676
11,G6C C24A A70C,≤ 0.5
12,G6C A20U C22U C24U,≤ 0.5
13,G6C A37U,0.677
14,G6C A37G,0.728
15,G6C C11G U35A,≤ 0.5
16,G6C A14G A20C U54A A57C,≤ 0.5
17,G6C C11A C34G,≤ 0.5
18,G6A U13C C31U U32C G67C,≤ 0.5
19,G6C A57U C62U,≤ 0.5
20,G6C G12A C30G A36U A42C,≤ 0.5
21,G6A U26C,0.842
22,G6C C11G A15C G25C C27G C30G G38C,0.61
23,G6A U16G A37C A57C C60A,≤ 0.5
24,G6C C22A U28A G51U U53G,≤ 0.5

row,Variant,yeast fitness
1,G6A U13G A40U,0.502
2,G6C C22U A65G C66G G68C,≤ 0.5
3,G6C A15C C31U,≤ 0.5
4,G6A U35A,0.775
5,G6C A37G G44C A57U G68C,≤ 0.5
6,G6C G9A A21U U28C U35G A36C A65G C66A,≤ 0.5
7,G6C G17A A36C C62G,0.536
8,G6C C11G A15U C31G C61G A69G,0.657
9,G6A U47A U64A,≤ 0.5
10,G6A U53C,0.82
11,G6A U53A,0.663
12,G6C A15G U54G C55U,≤ 0.5
13,G6C A20C A40G A42U G58A G63A G67A,0.519
14,G6C A45U G50A,0.658
15,G6A U8C U54C,0.552
16,G6C A20U A36C A40G A43U A57C,≤ 0.5
17,G6C C46A,0.951
18,G6C C46G,0.823
19,G6C G12A A37C G51A U53C C62A,≤ 0.5
20,G6A U13G A36U C46G C62A,≤ 0.5
21,G6C A37C G58C U59C,≤ 0.5
22,G6A U13C G23A A65C,≤ 0.5
23,G6C C66A A70U,0.538
24,G6C G12C U47A,≤ 0.5

row,Variant,yeast fitness
1,G6C C66A,0.927
2,G6C C66U,1.01
3,G6C A15U G23C C31G G41C G48C,0.574
4,G6C A45C G48A G51C,≤ 0.5
5,G6C C33G A40U C46U C49G A65G,0.624
6,G6A U8C U13G C27U C61G,0.567
7,G6C G12A C27U G39C,0.616
8,G6C C24A C34U C49G G52C C55U C62G,≤ 0.5
9,G6C C55G G68A,≤ 0.5
10,G6A U8C G17A G25A C55A,≤ 0.5
11,G6A U13A A14G U32C A42U,≤ 0.5
12,G6C C24A G58C A65C,≤ 0.5
13,G6A U16A A43C G67C,≤ 0.5
14,G6C C29G,0.723
15,G6C A14C,0.596
16,G6C A14G,1
17,G6C A14U,0.607
18,G6A U8C C31G C60G,≤ 0.5
19,G6C G12A C27U G39C G63A,≤ 0.5
20,G6C A15U U26A A57C,0.707
21,G6A U8C G18C,≤ 0.5
22,G6C A15C A21C C34U A37U A57U,≤ 0.5
23,G6C C22A C31G A42G A65C,≤ 0.5
24,G6A U8C U19A C30A A45U G58C A69U,≤ 0.5

row,Variant,yeast fitness
1,G6C G9A A21U U28G C34U,≤ 0.5
2,G6C C11U U19C G44C G68A,≤ 0.5
3,G6C A40U,0.803
4,G6C A20G A45U,0.507
5,G6C C34G G38A U64A,≤ 0.5
6,G6C C46U C60A,0.644
7,G6C G17A A40U,≤ 0.5
8,G6A U47C A57C,≤ 0.5
9,G6C C22A C31G G51A C66U,≤ 0.5
10,G6C C31G C33G U47C G51A,≤ 0.5
11,G6C A15G A21G G25A A40C C61A A65U,≤ 0.5
12,G6C C11G C29U G50A C55U,≤ 0.5
13,G6C G10A C27A C49U C66U,≤ 0.5
14,G6C A43G,0.851
15,G6A U13A C30G C61U,0.601
16,G6C A14C U54C A65U,0.637
17,G6C C27U,0.933
18,G6C C27G,0.567
19,G6C C27A,0.84
20,G6C G10A U16G C31A,≤ 0.5
21,G6C C31U A36G G52C G68A,≤ 0.5
22,G6C A14G A20C U64A G67A,0.562
23,G6C G10C C29U C30G A45U,≤ 0.5
24,G6A U35G C55A,0.643

row,Variant,yeast fitness
1,G6A U13A G58C C60U C66G,≤ 0.5
2,G6C A40U G56A,≤ 0.5
3,G6C A20U C30G A65G A70U,0.53
4,G6A U8C G23A A57C,≤ 0.5
5,G6A U53A G67U G68A,≤ 0.5
6,G6C C11G A14U C22U G44A C55A,≤ 0.5
7,G6C C27U G51U G67A,≤ 0.5
8,G6C C46G U54C,≤ 0.5
9,G6C A43U C61G C62A,0.618
10,G6C C11G G48C A57G U59A C60A,≤ 0.5
11,G6C G9C U54C,0.603
12,G6C G17A C30U A42C A43G,≤ 0.5
13,G6C A14C G44C C62G,≤ 0.5
14,G6C A37U C49U G56A A69U,≤ 0.5
15,G6C A45C G50A,0.629
16,G6C G9A G48C G51C U53A C66A,≤ 0.5
17,G6C C31A G68C,0.502
18,G6C G17A C24A U32C,≤ 0.5
19,G6C A21U U26C,≤ 0.5
20,G6C G12A C31A A43G,≤ 0.5
21,G6C C33G A36C C49A,≤ 0.5
22,G6C G17A C30U A42C,0.63
23,G6C C11U U19C C22A U35C A69U,≤ 0.5
